Source: the array DNA melting data of Ke et al. (doi:10.1101/2024.01.08.574731)

Key:
[1] = folding enthalpy; higher = less favourable; fluorescence melt of hairpins on a sequencing array, two-state fit; conditions: sodium 0.088 M
Procedure, shortened: (§1)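 Two-state fits, bootstrapped, provided melting temperature and folding enthalpy from Cy3 fluorescence normalised to pre-quench Cy3 and to control constructs. Library hairpins with annealed Cy3 and quencher oligos were imaged on a sequenced MiSeq flow cell in 50 mM Na-HEPES pH 8.0, 25 mM NaCl, at 2.5 °C intervals up to 60 °C. Four replicates were combined with inverse-variance weighting. A 9.35 °C upward shift was applied to fitted temperatures to match UV melts.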

[2] = melting temperature; fluorescence melt of hairpins on a sequencing array, two-state fit, raised by 9.35 °C to match UV melts; conditions: sodium 0.088 M
Procedure, shortened: as §1

Row | Sequence | folding enthalpy [1] [kcal/mol] | Tm [2] [°C]
1 | GATCCTGGTTAGGATC ((((((....)))))) | -38 | 51.9
2 | GATCCTTAACAGGATC ((((((....)))))) | -36.3 | 49
3 | GATCCTTACGAGGATC ((((((....)))))) | -39.9 | 53.2
4 | GATCCTTACTAGGATC ((((((....)))))) | -36.5 | 52.4
5 | GATCCTTAGCAGGATC ((((((....)))))) | -38 | 48.8
6 | GATCCTTCCGAGGATC ((((((....)))))) | -43.5 | 53.1
7 | GATCCTTGAAGGATC ((((((...)))))) | -38.8 | 51.2
8 | GATCCTTGACAGGATC ((((((....)))))) | -28.2 | 49.7
9 | GATCCTTGAGAGGATC ((((((....)))))) | -42.5 | 53.6
10 | GATCCTTGGGAGGATC ((((((....)))))) | -43.2 | 53.2
11 | GATCCTTGTCAGGATC ((((((....)))))) | -37.6 | 50.1
12 | GATCCTTGTTAGGATC ((((((....)))))) | -34.8 | 52.8
13 | GATCCTTTCTAGGATC ((((((....)))))) | -40.5 | 53.7
14 | GATCCTTTGAGGATC ((((((...)))))) | -33.6 | 54.2
15 | GATCCTTTTAGGATC ((((((...)))))) | -28.8 | 58.9
16 | GATCGAAACATCGATC ((((((....)))))) | -39.9 | 50
17 | GATCGAAAGATCGATC ((((((....)))))) | -19.9 | 50.2
18 | GATCGAAAGTTCGATC ((((((....)))))) | -36.2 | 50.4
19 | GATCGAACACTCGATC ((((((....)))))) | -31 | 48.9
20 | GATCGAACATTCGATC ((((((....)))))) | -38.5 | 50.7
21 | GATCGAACCCTCGATC ((((((....)))))) | -39.5 | 50.2
22 | GATCGAACCTTCGATC ((((((....)))))) | -40.7 | 53.5
23 | GATCGAACGCTCGATC ((((((....)))))) | -40.4 | 50.7
24 | GATCGAACTGTCGATC ((((((....)))))) | -31.1 | 49.2

Row | Sequence | folding enthalpy [1] [kcal/mol] | Tm [2] [°C]
25 | GATCGAAGGGTCGATC ((((((....)))))) | -31.6 | 50.6
26 | GATCGAATAATCGATC ((((((....)))))) | -30.8 | 47.6
27 | GATCGAATACTCGATC ((((((....)))))) | -37.5 | 49.9
28 | GATCGAATCATCGATC ((((((....)))))) | -35.7 | 51.9
29 | GATCGAATGATCGATC ((((((....)))))) | -19.6 | 51.7
30 | GATCGAATGCTCGATC ((((((....)))))) | -49.6 | 49.9
31 | GATCGAATGTTCGATC ((((((....)))))) | -42.5 | 52.5
32 | GATCGACAAATCGATC ((((((....)))))) | -31.2 | 48.1
33 | GATCGACAGGTCGATC ((((((....)))))) | -39.1 | 60.3
34 | GATCGACATTCGATC ((((((...)))))) | -36.1 | 49.9
35 | GATCGACATTTCGATC ((((((....)))))) | -38.6 | 50.8
36 | GATCGACCCATCGATC ((((((....)))))) | -44.4 | 51.5
37 | GATCGACCTGTCGATC ((((((....)))))) | -40.3 | 65
38 | GATCGACCTTTCGATC ((((((....)))))) | -42.9 | 50.6
39 | GATCGACGAAAGTCCATC (((.(((....))).))) | -15.5 | 30
40 | GATCGACGAAAGTCTATC (((.(((....))).))) | -26.8 | 37.1
41 | GATCGACGAATCGATC ((((((....)))))) | -33.7 | 49
42 | GATCGACGATTCGATC ((((((....)))))) | -37.1 | 49.4
43 | GATCGACGCATCGATC ((((((....)))))) | -32.6 | 52.6
44 | GATCGACGCCTCGATC ((((((....)))))) | -43.6 | 51.6
45 | GATCGACGTTCGATC ((((((...)))))) | -40.8 | 50
46 | GATCGACTCTCGATC ((((((...)))))) | -40.6 | 50.9
47 | GATCGACTGATCGATC ((((((....)))))) | -30.5 | 50.9
48 | GATCGACTTTTCGATC ((((((....)))))) | -35.1 | 51.6

Row | Sequence | folding enthalpy [1] [kcal/mol] | Tm [2] [°C]
49 | GATCGAGAATCGATC ((((((...)))))) | -39.8 | 59.5
50 | GATCGAGACTCGATC ((((((...)))))) | -37.1 | 52.9
51 | GATCGAGCATTCGATC ((((((....)))))) | -42.6 | 58.2
52 | GATCGAGCCGTCGATC ((((((....)))))) | -34.8 | 54.4
53 | GATCGAGCTCTCGATC ((((((....)))))) | -39.1 | 55.2
54 | GATCGAGGAAACTTGATC ((((.((....)).)))) | -28.7 | 44.3
55 | GATCGAGGGATCGATC ((((((....)))))) | -34.2 | 53.4
56 | GATCGAGGGCTCGATC ((((((....)))))) | -46.3 | 53.5
57 | GATCGAGGGTTCGATC ((((((....)))))) | -36.9 | 50.9
58 | GATCGAGGTTTCGATC ((((((....)))))) | -44.7 | 53.2
59 | GATCGAGTGATCGATC ((((((....)))))) | -40.1 | 55.3
60 | GATCGAGTTATCGATC ((((((....)))))) | -41.7 | 58.6
61 | GATCGATAATTCGATC ((((((....)))))) | -39.6 | 51.2
62 | GATCGATACATCGATC ((((((....)))))) | -46.2 | 55.9
63 | GATCGATACCTCGATC ((((((....)))))) | -35.1 | 53.1
64 | GATCGATACGTCGATC ((((((....)))))) | -38.6 | 54.5
65 | GATCGATACTTCGATC ((((((....)))))) | -57.9 | 53
66 | GATCGATCCATCGATC ((((((....)))))) | -49.1 | 56.7
67 | GATCGATCGCTCGATC ((((((....)))))) | -37.3 | 52.4
68 | GATCGATGAGTCGATC ((((((....)))))) | -41.6 | 55.5
69 | GATCGATGCTCGATC ((((((...)))))) | -37 | 51.8
70 | GATCGATGCTTCGATC ((((((....)))))) | -41.9 | 54.9
71 | GATCGATTAATCGATC ((((((....)))))) | -43.9 | 55.9
72 | GATCGATTAGTCGATC ((((((....)))))) | -54.5 | 53.2

Row | Sequence | folding enthalpy [1] [kcal/mol] | Tm [2] [°C]
73 | GATCGATTCCTCGATC ((((((....)))))) | -41.2 | 52.3
74 | GATCGATTCTTCGATC ((((((....)))))) | -36.8 | 56.9
75 | GATCGATTTCTCGATC ((((((....)))))) | -36.4 | 52.5
76 | GATCGATTTTTCGATC ((((((....)))))) | -44.3 | 54.7
77 | GATCGCAAAAGCGATC ((((((....)))))) | -29.1 | 61.9
78 | GATCGCAAAGGCGATC ((((((....)))))) | -41.9 | 63.9
79 | GATCGCAACAGCGATC ((((((....)))))) | -35.4 | 69.1
80 | GATCGCACAAGCGATC ((((((....)))))) | -37 | 69.3
81 | GATCGCACATGCGATC ((((((....)))))) | -39.8 | 68.3
82 | GATCGCACCAGCGATC ((((((....)))))) | -31.2 | 69.3
83 | GATCGCACCTGCGATC ((((((....)))))) | -32.3 | 69.2
84 | GATCGCACGAAAGTGATC (((..(((....)))))) | -16.3 | 36.4
85 | GATCGCAGAGGCGATC ((((((....)))))) | -35.8 | 66.8
86 | GATCGCAGGGGCGATC ((((((....)))))) | -34.1 | 67.5
87 | GATCGCAGGTGCGATC ((((((....)))))) | -39.8 | 68.4
88 | GATCGCAGTGCGATC ((((((...)))))) | -30.1 | 67.6
89 | GATCGCAGTGGCGATC ((((((....)))))) | -31.5 | 67.5
90 | GATCGCATACGCGATC ((((((....)))))) | -36.1 | 69.3
91 | GATCGCATCGGCGATC ((((((....)))))) | -33.6 | 68.8
92 | GATCGCATGGGCGATC ((((((....)))))) | -40.5 | 68.5
93 | GATCGCATGTGCGATC ((((((....)))))) | -37.8 | 68.3
94 | GATCGCCACCGCGATC ((((((....)))))) | -40.2 | 67.1
95 | GATCGCCAGCGCGATC ((((((....)))))) | -33.3 | 63.7
96 | GATCGCCCACGCGATC ((((((....)))))) | -35 | 68.1
